Source: ChEMBL document CHEMBL1121480, “Conversion of ergolines to hexahydro- and octahydrobenzo[f]quinolines (depyrroloergolines)” (1980)

How the values were obtained:
Assay type in all cases: functional
Rattus norvegicus [1] = test: Evaluated for the prolactin inhibition at the dose 50 ug/kg administered intraperitoneally; conditions: ip
Procedure, shortened: (§1)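 Reserpinized male rats given 50 μg/kg ip; serum prolactin (ng/mL) measured by the method of Clemens et al. against vehicle controls; % inhibition from treated vs control means; mean ± SEM of 10 rats; significance versus control.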

Rattus norvegicus [2] = test: Evaluated for the prolactin inhibition at the dose 50 ug/kg administered intraperitoneally (treatment); procedure, shortened: as §1
Rattus norvegicus [3] = test: Evaluated for the Average turns per first 15 minutes after administration of 1 mg/kg intraperitoneally; conditions: route intraperitoneal
Rattus norvegicus [4] = test: Evaluated for the rat turning after administration of 1 mg/kg intraperitoneally; conditions: route intraperitoneal

Structure (SMILES)	inhibition in vivo at 0.05 mg/kg (Rattus norvegicus [1])	serum prolactin level (Rattus norvegicus [2])	Average turns/first 15 min (Rattus norvegicus [3])	Rat turning (Rattus norvegicus [4])
CC1=C[C@@H]2c3cccc4[nH]cc(c34)C[C@H]2N(C)C1 [AGROCLAVINE]	63%	11.7 ng/mL	95	100%
CCCN1C[C@H](CSC)C[C@@H]2c3ccccc3CC[C@H]21.O=C(O)C(=O)O [DEPYRROLO PERGOLIDE]	35%	11.6 ng/mL	48	67%
C[C@@H](CO)NC(=O)[C@@H]1C=C2c3cccc4[nH]cc(c34)C[C@H]2N(C)C1.O=C(O)/C=C\C(=O)O [ERGONOVINE MALEATE]	36%	11.7 ng/mL	0	0%
C[C@@H](CO)NC(=O)C1C=C2c3ccccc3CC[C@H]2N(C)C1 (some centres undefined) [DEPYRROLO ERGONOVINE]	-24%	28.4 ng/mL	0	0%
CCCN1C[C@H](CSC)C[C@@H]2c3cccc4[nH]cc(c34)C[C@H]21 [PERGOLIDE]	95%	1.6 ng/mL	102	100%
CC1=C[C@@H]2c3ccccc3CC[C@H]2N(C)C1.O=C(O)C(=O)O [DEPYRROLO AGROCLAVINE]	9%	35.2 ng/mL	0	0%
